Test results: ChEMBL document CHEMBL1141908, “Inositol tripyrophosphate: a new membrane permeant allosteric effector of haemoglobin” (2005)
Where “and” joins values, the source holds several entries; their conditions need not be identical. Identical values can stand only once.

Experiments:
Mus musculus [1] = species: Mus musculus; experiment: In vitro percent P50 value of whole blood of murine was determined after incubation with compound (concentration 30 mM); type: functional
Method in brief: (§1)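 Whole blood (human, murine or porcine) incubated 1:1 vol/vol with effector solution at 290–310 mOsM, pH 7, for 60 min at 37 C. Cells then washed three times in 20 mM bis-Tris, pH 7, 308 mOsM. Hb–O2 curves read on a Hemox Analyzer in 20 mM Hemox buffer, pH 7.1–7.2, 37 C. P50 shift in % reported as mean of four values ± SD.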

Mus musculus [2] = species: Mus musculus; experiment: In vitro P50 value of whole blood of murine was determined after incubation with compound (concentration 30 mM); type: functional; method in brief: as §1
[3] = In vitro P50 value of free haemoglobin of human was determined after incubation with compound (concentration 60 mM)
[4] = molecular target: Hemoglobin beta chain (Mus musculus) (UniProt P02089); experiment: In vitro percent P50 value of free haemoglobin of murine was determined after incubation with compound (concentration 60 mM); type: functional
Hemoglobin beta chain (Mus musculus), sequence (P02089 whole entry): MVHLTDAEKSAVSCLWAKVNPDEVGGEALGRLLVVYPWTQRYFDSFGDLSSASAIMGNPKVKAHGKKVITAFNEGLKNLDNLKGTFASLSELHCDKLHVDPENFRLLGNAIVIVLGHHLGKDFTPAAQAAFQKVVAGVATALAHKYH
Method in brief: (§2)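 Free haemoglobin (human or murine) was mixed with a 60 mM compound solution adjusted to pH 6.9–7.1. Oxy-Hb dissociation curves were recorded on a Hemox Analyzer. P50 is the O2 partial pressure at 50% Hb saturation, and the shift is expressed as a percentage of untreated Hb. Means of three to ten P50 values were calculated, depending on the compound and species.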

[5] = molecular target: Hemoglobin subunit beta (Sus scrofa) (UniProt P02067); experiment: In vitro percent P50 value of free haemoglobin of procine was determined after incubation with compound (concentration 60 mM); type: functional
Hemoglobin subunit beta (Sus scrofa), sequence (P02067 whole entry): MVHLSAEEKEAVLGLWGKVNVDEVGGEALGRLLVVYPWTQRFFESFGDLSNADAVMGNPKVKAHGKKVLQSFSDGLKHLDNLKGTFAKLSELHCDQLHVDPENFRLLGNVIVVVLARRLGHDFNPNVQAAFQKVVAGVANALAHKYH
Method in brief: (§3)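 Porcine free Hb mixed with the effector solution (60 mM; pH adjusted to 6.9–7.1). Hb–O2 dissociation curves recorded on a Hemox Analyzer. P50 is the pO2 at 50% Hb saturation. Shift reported as % change versus control; means of three P50 values.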

[6] = molecular target: Hemoglobin beta chain (Mus musculus) (UniProt P02089); experiment: In vitro P50 value of free haemoglobin of murine was determined after incubation with compound (concentration 60 mM); type: functional; method in brief: as §2
[7] = molecular target: Hemoglobin subunit beta (Sus scrofa) (UniProt P02067); experiment: In vitro P50 value of free haemoglobin of procine was determined after incubation with compound (concentration 60 mM); type: functional; method in brief: as §3
[8] = In vitro percent P50 value of free haemoglobin of human was determined after incubation with compound (concentration 60 mM)
Homo sapiens [9] = species: Homo sapiens; experiment: In vitro percent P50 value of whole blood of human was determined after incubation with compound (concentration 60 mM); type: functional; method in brief: as §1
Mus musculus [10] = species: Mus musculus; experiment: In vitro percent P50 value of whole blood of murine was determined after incubation with compound (concentration 4 mM); type: functional; method in brief: as §1
Homo sapiens [11] = species: Homo sapiens; experiment: In vitro P50 value of whole blood of human was determined after incubation with compound (concentration 30 mM); type: functional; method in brief: as §1
[12] = In vitro percent P50 value of whole blood of procine was determined after incubation with compound (concentration 60 mM); type: functional, Sus scrofa; method in brief: as §1
[13] = In vitro P50 value of whole blood of procine was determined after incubation with compound (concentration 30 mM); type: functional, Sus scrofa; conditions: in the assay text read “concentration 60 mM” for “concentration 30 mM”; method in brief: as §1
Mus musculus [14] = species: Mus musculus; experiment: In vitro percent P50 value of whole blood of murine was determined after incubation with compound (concentration 60 mM); type: functional; method in brief: as §1
Homo sapiens [15] = species: Homo sapiens; experiment: In vitro percent P50 value of whole blood of human was determined after incubation with compound (concentration 30 mM); type: functional; method in brief: as §1

Structure (SMILES) | P50 (Mus musculus [1]) | P50 (Mus musculus [2]) | P50 [4] | P50 [6] | further results
NC1CCCCCCC1.NC1CCCCCCC1.NC1CCCCCCC1.NC1CCCCCCC1.NC1CCCCCCC1.NC1CCCCCCC1.O=P1(O)OC2C3OP(=O)(O)OP(=O)(O)OC3C3OP(=O)(O)OP(=O)(O)OC3C2OP(=O)(O)O1 (centres undefined) [listing 1 of 2 here] | 10% | 41.7 Torr |  |  | 
O=P1(O)OC2C3OP(=O)(O)OP(=O)(O)OC3C3OP(=O)(O)OP(=O)(O)OC3C2OP(=O)(O)O1 (centres undefined) |  |  | 189% [middle of 4 runs] | 69.7 Torr [middle of 4 runs] | P50 [3]: 49.8 Torr and 33.1 Torr; P50 [5]: 209%; P50 [7]: 68.1 Torr; P50 [8]: 225% and 170%
NC1CCCCCC1.NC1CCCCCC1.NC1CCCCCC1.NC1CCCCCC1.NC1CCCCCC1.NC1CCCCCC1.O=P1(O)OC2C3OP(=O)(O)OP(=O)(O)OC3C3OP(=O)(O)OP(=O)(O)OC3C2OP(=O)(O)O1 (centres undefined) [listing 1 of 2 here] |  |  | 76% | 43.8 Torr | 
C1CNCCN1.C1CNCCN1.C1CNCCN1.O=P1(O)OC2C3OP(=O)(O)OP(=O)(O)OC3C3OP(=O)(O)OP(=O)(O)OC3C2OP(=O)(O)O1 (centres undefined) [ITPP TRIPIPERAZINIUM SALT] | 8% | 42.3 Torr |  |  | 
O=P1([O-])OC2C3OP(=O)([O-])OP(=O)([O-])OC3C3OP(=O)([O-])OP(=O)([O-])OC3C2OP(=O)([O-])O1.[Na+].[Na+].[Na+].[Na+].[Na+].[Na+] (centres undefined) [ITPP SODIUM SALT] |  |  |  |  | P50 (Homo sapiens [9]): 39%; P50 (Mus musculus [10]): 29%; P50 (Homo sapiens [11]): 30.8 Torr; P50 [12]: 40%; P50 [13]: 44.2 Torr
CN(C)C1CCCCC1.CN(C)C1CCCCC1.CN(C)C1CCCCC1.CN(C)C1CCCCC1.CN(C)C1CCCCC1.CN(C)C1CCCCC1.O=P1(O)OC2C3OP(=O)(O)OP(=O)(O)OC3C3OP(=O)(O)OP(=O)(O)OC3C2OP(=O)(O)O1 (centres undefined) [listing 1 of 2 here] |  |  | 81% | 45.1 Torr | 
NC1CCCCCCC1.NC1CCCCCCC1.NC1CCCCCCC1.NC1CCCCCCC1.NC1CCCCCCC1.NC1CCCCCCC1.O=P1(O)OC2C3OP(=O)(O)OP(=O)(O)OC3C3OP(=O)(O)OP(=O)(O)OC3C2OP(=O)(O)O1 (centres undefined) [listing 2 of 2 here] |  |  | 23% | 30.6 Torr | 
NC1CCCCCC1.NC1CCCCCC1.NC1CCCCCC1.NC1CCCCCC1.NC1CCCCCC1.NC1CCCCCC1.O=P1(O)OC2C3OP(=O)(O)OP(=O)(O)OC3C3OP(=O)(O)OP(=O)(O)OC3C2OP(=O)(O)O1 (centres undefined) [listing 2 of 2 here] | 9% | 41.3 Torr |  |  | 
C1CNCCN1.C1CNCCN1.C1CNCCN1.C1CNCCN1.C1CNCCN1.C1CNCCN1.O=P1(O)OC2C3OP(=O)(O)OP(=O)(O)OC3C3OP(=O)(O)OP(=O)(O)OC3C2OP(=O)(O)O1 (centres undefined) [ITPP PIPERAZINIUM] | 7% | 41.9 Torr |  |  | 
CN(C)C1CCCCC1.CN(C)C1CCCCC1.CN(C)C1CCCCC1.CN(C)C1CCCCC1.CN(C)C1CCCCC1.CN(C)C1CCCCC1.O=P1(O)OC2C3OP(=O)(O)OP(=O)(O)OC3C3OP(=O)(O)OP(=O)(O)OC3C2OP(=O)(O)O1 (centres undefined) [listing 2 of 2 here] | 20% | 45.5 Torr |  |  | 
O=P1(O)OC2C3OP(=O)(O)OP(=O)(O)OC3C3OP(=O)(O)OP(=O)(O)OC3C2OP(=O)(O)O1.c1ccncc1.c1ccncc1.c1ccncc1.c1ccncc1.c1ccncc1 (centres undefined) |  |  | 100% | 50 Torr | P50 [3]: 31.6 Torr; P50 [8]: 107%
O=P1([O-])OC2C3OP(=O)([O-])OP(=O)([O-])OC3C3OP(=O)([O-])OP(=O)([O-])OC3C2OP(=O)([O-])O1.[Ca+2].[Ca+2].[Ca+2] (centres undefined) |  | 55.3 Torr |  |  | P50 (Mus musculus [14]): 38%; P50 (Homo sapiens [15]): 25%; P50 (Homo sapiens [11]): 31 Torr
O=P1(O)OC2C3OP(=O)(O)OP(=O)(O)OC3C3OP(=O)(O)OP(=O)(O)OC3C2OP(=O)(O)O1.c1ccncc1.c1ccncc1.c1ccncc1.c1ccncc1.c1ccncc1 (centres undefined) [ITPP PYRIDINIUM SALT] | 13% | 42.7 Torr |  |  | P50 (Homo sapiens [15]): 10%; P50 (Homo sapiens [11]): 24.3 Torr
